Experimental data reported in ChEMBL document CHEMBL4765245 (Eur J Med Chem, 2020).

Columns and labels:
[1] = system: Coxsackievirus B3; assay: Antiviral activity against pleconaril-resistant Coxsackievirus B3 97927 11207M/I1092 mutant infected in human HeLa cell line assessed as inhibition of virus-induced cytopathic effect measured after 48 hrs by crystal violet uptake assay; format: functional, organism-based
Procedure, shortened: (§1)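 HeLa Ohio monolayers, 2 days old and confluent, in MEM with 2% FCS. Serial half-log compound dilutions from 100 μM were added just before CVB3 infection. Activity was calculated per Pauwels against six cell and six virus controls; mean IC50 from ≥3 experiments.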

[2] = system: Coxsackievirus B3; assay: Antiviral activity against wild type Coxsackievirus B3 97927 infected in human HeLa cell line assessed as inhibition of virus-induced cytopathic effect measured after 48 hrs by crystal violet uptake assay; format: functional, organism-based
Procedure, shortened: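 Coxsackievirus B3 infection of 2-day-old HeLa Ohio monolayers in 2% FCS medium. Half-log dilutions from 100 μM added just before infection; guanidine hydrochloride served as positive control. Antiviral activity calculated per Pauwels; IC50 is the mean of at least 3 separate tests.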

[3] = system: rhinovirus B14; assay: Antiviral activity against Rhinovirus B14 infected in human HeLa cell line assessed as inhibition of virus-induced cytopathic effect measured after 72 hrs by crystal violet uptake assay; format: functional, organism-based
Procedure, shortened: (§2)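 HeLa Ohio monolayers, 1 day old, in 2% FCS medium. Compound added as serial half-log dilutions from 100 μM immediately before rhinovirus infection. Activity calculated per Pauwels; IC50 is the mean of at least 3 experiments.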

[4] = system: rhinovirus B5; assay: Antiviral activity against Rhinovirus B5 infected in human HeLa cell line assessed as inhibition of virus-induced cytopathic effect measured after 72 hrs by crystal violet uptake assay; format: functional, organism-based
Procedure, shortened: as §2, with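 “infection. CPE read at 72 h by crystal violet staining, elution and OD 550/630 nm, with six cell and six virus controls per plate.” for “infection.”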

[5] = system: rhinovirus A2; assay: Antiviral activity against Rhinovirus A2 infected in human HeLa cell line assessed as inhibition of virus-induced cytopathic effect measured after 72 hrs by crystal violet uptake assay; format: functional, organism-based; procedure, shortened: as §2
[6] = system: HeLa; assay: Cytotoxicity against human HeLa cells assessed as reduction in cell viability incubated for 72 hrs measured by crystal violet based micro plate reader method; conditions: hela, 72 h
Procedure, shortened: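 Two-day-old confluent HeLa Ohio monolayers exposed to half-log dilutions (100 μM downward) in 2% FCS medium for 72 h at 37 °C, 5% CO2. Cells fixed and stained with crystal violet/formalin, dye eluted with acidified citrate-ethanol, OD read at 550/630 nm. Viability expressed relative to six mock-treated controls; CC50 is the mean of at least 3 tests.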

[7] = system: Coxsackievirus B3; assay: Antiviral activity against Coxsackievirus B3 Nancy infected in human HeLa cell line assessed as inhibition of virus-induced cytopathic effect measured after 48 hrs by crystal violet uptake assay; format: functional, organism-based; procedure, shortened: as §1
[8] = system: Coxsackievirus B3; assay: Antiviral activity against pleconaril-resistant Coxsackievirus B3 97927 11207T/I1092 mutant infected in human HeLa cell line assessed as inhibition of virus-induced cytopathic effect measured after 48 hrs by crystal violet uptake assay; format: functional, organism-based; conditions: read-out: IC50; procedure, shortened: as §1
[9] = Enterovirus B, 97927, HeLa, 48 h, read-out: IC50
[10] = Rhinovirus B, HeLa, 72 h, read-out: IC50
[11] = Rhinovirus A, HeLa, 72 h, read-out: IC50

| SMILES | IC50 [1] | IC50 [2, 9] | IC50 [3, 10] | IC50 [4] | IC50 [5, 11] | CC50 [6] | IC50 [7] | IC50 [8] | IC50 [5] | IC50 [3] | IC50 [2] | IC50 [4, 10] | IC50 ([7]; Enterovirus B, Nancy, HeLa, 48 h, read-out: IC50) |
| --- | --- | --- | --- | --- | --- | --- | --- | --- | --- | --- | --- | --- | --- |
| CCOC(=O)c1cc(CCCOc2ccc(-c3noc(C(F)(F)F)n3)cc2[N+](=O)[O-])on1 | 0.18 µM | 0.148 µM | 2.93 µM | Not Active | 47.7 µM | > 100 µM | Not Active | 3.99 µM |  |  |  |  |  |
| CCOC(=O)c1cc(CCCOc2ccc(-c3noc(C(F)(F)F)n3)cc2F)on1 | 1.35 µM | 0.217 µM | 0.5 µM | Not Active |  | 60.2 µM | Not Active | 24.9 µM | Not Active |  |  |  |  |
| CCOC(=O)c1cc(CCCOc2ccc(-c3noc(C(F)(F)F)n3)cc2C(F)(F)F)on1 | 0.01 µM | 0.03 µM |  | Not Active | 4.89 µM | 28.4 µM | Not Active | 1.04 µM |  | Not Active |  |  |  |
| CCOC(=O)c1cc(CCCOc2ccc(-c3noc(C(F)(F)F)n3)cc2NC(C)=O)on1 |  |  |  | Not Active |  | > 100 µM | Not Active |  | Not Active | Not Active | Not Active |  |  |
| CCOC(=O)c1cc(CCCOc2c(OC)cc(-c3noc(C(F)(F)F)n3)cc2[N+](=O)[O-])on1 | 10.1 µM | 1.19 µM | 2.68 µM | Not Active | 5.63 µM | > 100 µM | Not Active | 43.8 µM |  |  |  |  |  |
| CCOC(=O)c1cc(CCCOc2ccc(-c3noc(C(F)(F)F)n3)cc2)on1 | 6.54 µM | 0.746 µM | 0.34 µM | Not Active |  | > 100 µM | Not Active | 42.9 µM | Not Active |  |  |  |  |
| CC(=O)Nc1cc(-c2noc(C(F)(F)F)n2)ccc1OCCCc1cc(C(=O)N(C)C)no1 | 16.1 µM | 30.1 µM | 18.1 µM | Not Active |  | > 100 µM | Not Active | 73.2 µM | Not Active |  |  |  |  |
| CCOC(=O)c1cc(CCCOc2ccc(-c3noc(C(F)(F)F)n3)cc2OC)on1 | 3.41 µM | 0.49 µM | 0.66 µM |  | 59.7 µM | > 100 µM | Not Active | 37.3 µM |  |  |  | 19.4 µM |  |
| CCOC(=O)c1cc(CCCOc2ccc(-c3noc(C(F)(F)F)n3)cc2N)on1 |  | 20 µM | 14.3 µM | Not Active |  | > 100 µM | Not Active |  | Not Active |  |  |  |  |
| CCOC(=O)c1cc(CCCOc2ccc(-c3noc(C(F)(F)F)n3)cc2/N=C/N(C)C)on1 |  | 19.9 µM | 29.3 µM | Not Active |  | > 100 µM | Not Active |  | Not Active |  |  |  |  |
| Cc1cc(-c2noc(C(F)(F)F)n2)cc(C)c1OCCCc1cc(-c2ccc(OC(F)(F)F)cc2)no1 |  |  |  |  |  | > 100 µM |  |  | Not Active |  | Not Active |  |  |
| COc1ccc(-c2cc(CCCOc3c(C)cc(-c4noc(C(F)(F)F)n4)cc3C)on2)cc1OC |  |  | 2.78 µM |  | 2.11 µM | 41.9 µM |  |  |  |  | Not Active |  |  |
| CCOC(=O)c1cc(CCCOc2ccc(-c3noc(C(F)(F)F)n3)cc2-n2cccc2)on1 |  | 10.2 µM |  | Not Active |  | 57.3 µM | Not Active | 14.3 µM | Not Active | Not Active |  |  |  |
| CN(C)C(=O)c1cc(CCCOc2ccc(-c3noc(C(F)(F)F)n3)cn2)on1 |  | 5.95 µM | 0.12 µM |  |  | 48.8 µM |  | 17.4 µM |  |  |  | 4.28 µM | 22.2 µM |
| CN(C)C(=O)c1cc(CCCOc2ccc(-c3noc(C(F)(F)F)n3)cc2-n2cccc2)on1 | 1.06 µM | 0.82 µM | 7.34 µM | Not Active | 3.21 µM | 21.2 µM | Not Active | 3.55 µM |  |  |  |  |  |
